Published values pooled from the literature.
Lines come from different studies, so protocols differ.
Target: Serine/threonine-protein kinase RIO2 (RIOK2, Homo sapiens, UniProt Q9BVS4)

c1cncc(-c2cccc(Nc3nccc(NC4CCCCC4)n3)c2)c1
remaining binding (binding; competition with immobilised ligand; 10 µM): 37%

O=C(NCC1CCOCC1)c1n[nH]cc1NC(=O)c1c(F)cccc1F
remaining binding (binding; competition with immobilised ligand; 1 µM): 35%

NS(=O)(=O)c1cc(NC(=O)Cc2ccccc2)ccc1Oc1cccc(Cl)c1
remaining binding (cell-free assay; competition with immobilised ligand; 1 µM): 100%

CCN1CCN(Cc2ccc(C(=O)Nc3ccc(C)c(Oc4ccc5c(c4)CC(=O)N5)c3)cc2C(F)(F)F)CC1
remaining binding (binding; competition with immobilised ligand; 1 µM): 100%

FC(F)(F)Oc1cccc(-c2cnc3ccc(-c4ccncc4)nn23)c1
remaining binding (binding; competition with immobilised ligand; 5 µM): 7.7%

O=C(c1ccc(Nc2nccc(-c3cc4ccccc4s3)n2)cc1)N1CCC(N2CCCC2)CC1
remaining binding (binding; competition with immobilised ligand; 1 µM): 46%

COc1cnc(Nc2cccc(S(N)(=O)=O)c2)nc1N1CCN(c2ccccc2)C(=O)C1
remaining binding (binding; competition with immobilised ligand; 1 µM): 100%

CN(CCCC(F)(F)F)c1nccc(-c2cnn3ncccc23)n1
remaining binding (binding; 1 µM): 100%

O=C(NCCCN1CCOCC1)c1ccc(Nc2ncc(Cl)c(-c3ccc(Cl)s3)n2)cc1
remaining binding (binding; competition with immobilised ligand; 1 µM): 59%

C[C@@H]1CCN(c2nccc(-c3cnn4ncccc34)n2)C1
remaining binding (binding; 1 µM): 75%

CC(C)(C)c1ccc(-c2nc(CBr)nn2-c2cccc(O)c2)cc1
remaining binding (cell-free assay; competition with immobilised ligand; 10 µM): 84%

Cc1nc(N2CC[C@@H](O)C2)ncc1-c1cc(C(F)(F)F)cc2[nH]ncc12
remaining binding (binding; competition with immobilised ligand; 1 µM): 100%

N#Cc1ccccc1CSc1nnc2c(n1)[nH]c1ccccc12
remaining binding (binding; competition with immobilised ligand; 10 µM): 94%

c1ccc(N2CCN(Cc3nc4ccccc4[nH]3)CC2)nc1
remaining binding (binding; competition with immobilised ligand; 1 µM): 100%

F[C@@H]1CCN(c2nccc(-c3cnn4ncccc34)n2)C1
remaining binding (binding; 1 µM): 64%

CCc1ccccc1C(=O)Nc1n[nH]c2c(C)c(F)c(C3C(C#N)=C(C)N(C)C(C)=C3C#N)cc12
remaining binding (cell-free assay; competition with immobilised ligand; 1 µM): 93%

C[C@@H]1CN(c2ccc3ncc(-c4ccc5[nH]nc(C6CC6)c5c4)n3n2)C[C@H](C)O1
remaining binding (binding; competition with immobilised ligand; 0.5 µM): 23%

c1cnn2ncc(-c3ccnc(N4CCC45COC5)n3)c2c1
remaining binding (binding; 1 µM): 61%

CC(C)(O)c1cncc(-c2nc3ccc(F)cc3n2C2CC2)c1
remaining binding (cell-free assay; competition with immobilised ligand; 1 µM): 100%

CN(c1nccc(-c2cnn3ncccc23)n1)C1CC1
remaining binding (binding; 1 µM): 99%

O=C(Nc1ccc(Oc2ccc(F)cc2)cc1)N1CCc2ncccc2[C@H]1c1ccc(F)cc1
remaining binding (cell-free assay; competition with immobilised ligand; 1 µM): 94%

COc1cnc(Nc2cccc(S(N)(=O)=O)c2)nc1N1CCN(c2ccccc2)CC1
remaining binding (binding; competition with immobilised ligand; 1 µM): 83%

CN(C)C(=O)Cn1cc(-c2nc([C@@](C)(c3ccc(-c4cnc(N)nc4)cc3)C3CC3)no2)cn1
remaining binding (cell-free assay; competition with immobilised ligand; 1 µM): 87%

O=C(NCCCN1CCOCC1)c1ccc(Nc2nccc(-c3cc4ccccc4s3)n2)cc1
remaining binding (binding; competition with immobilised ligand; 1 µM): 47%
